Reference: ChEMBL document CHEMBL4406880, “Design, synthesis, and bioactivity of dihydropyrimidine derivatives as kinesin spindle protein inhibitors” (Bioorg Med Chem, 2019)

Experiments:
Format in all cases: functional
[1] = test system: SR; assay: Growth inhibition of human SR cells assessed as growth percentage at 10 uM incubated for 48 hrs by sulforhodamine B assay relative to control; conditions: read-out: Activity
Procedure, shortened: (§1)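 NCI-60 single-dose screen. Cells were grown in RPMI 1640 with 5% FBS and 2 mM L-glutamine and plated at 5,000–40,000 cells/well. After an overnight preincubation at 37 °C in 5% CO2, compound was added at a final 10 µM from a DMSO stock, with DMSO/PBS controls. After 48 h, cells were TCA-fixed and stained with 0.4% SRB, and absorbance was read at 515 nm. Growth is given as a percentage of untreated control.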

[2] = test system: EKVX; assay: Growth inhibition of human EKVX cells assessed as growth percentage at 10 uM incubated for 48 hrs by sulforhodamine B assay relative to control; conditions: read-out: Activity
Procedure, shortened: (§2)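 NCI-60 one-dose screen: cells in RPMI 1640 with 5% FBS and 2 mM L-glutamine, plated at 5,000–40,000 cells/well and preincubated 24 h at 37 °C, 5% CO2. Compound is added from a DMSO stock to a final 10 µM and incubated 48 h. Cells are TCA-fixed and stained with sulforhodamine B, read at 515 nm. Output is % growth versus untreated control, with a time-zero plate.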

[3] = test system: HOP-62; assay: Growth inhibition of human HOP62 cells assessed as growth percentage at 10 uM incubated for 48 hrs by sulforhodamine B assay relative to control; conditions: HOP-62, 48 h, read-out: Activity
Procedure, shortened: (§3)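 NCI-60 one-dose screen. Cells in RPMI 1640 with 5% FBS and 2 mM L-glutamine, seeded at 5,000–40,000 cells/well according to doubling time, and preincubated overnight at 37 °C, 5% CO2. A time-zero plate was TCA-fixed at drug addition. Compound from DMSO stock, final 10 µM, 48 h; DMSO vehicle controls. Fixation with TCA, 10% final (16% for suspension cells). SRB stain, Tris solubilization, A515. Result given as % growth versus untreated cells.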

[4] = test system: HOP-92; assay: Growth inhibition of human HOP92 cells assessed as growth percentage at 10 uM incubated for 48 hrs by sulforhodamine B assay relative to control; conditions: HOP-92, 48 h, read-out: Activity; procedure, shortened: as §3
[5] = test system: NCI-H23; assay: Growth inhibition of human NCI-H23 cells assessed as growth percentage at 10 uM incubated for 48 hrs by sulforhodamine B assay relative to control; conditions: NCI-H23, 48 h, read-out: Activity; procedure, shortened: as §3
[6] = test system: NCI-H322M; assay: Growth inhibition of human NCI-H322M cells assessed as growth percentage at 10 uM incubated for 48 hrs by sulforhodamine B assay relative to control; conditions: read-out: Activity; procedure, shortened: as §3
[7] = test system: NCI-H460; assay: Growth inhibition of human NCI-H460 cells assessed as growth percentage at 10 uM incubated for 48 hrs by sulforhodamine B assay relative to control; conditions: NCI-H460, 48 h, read-out: Activity; procedure, shortened: as §3
[8] = test system: NCI-H522; assay: Growth inhibition of human NCI-H522 cells assessed as growth percentage at 10 uM incubated for 48 hrs by sulforhodamine B assay relative to control; conditions: NCI-H522, 48 h, read-out: Activity; procedure, shortened: as §3
[9] = test system: HCC 2998; assay: Growth inhibition of human HCC2998 cells assessed as growth percentage at 10 uM incubated for 48 hrs by sulforhodamine B assay relative to control; conditions: HCC 2998, 48 h, read-out: Activity; procedure, shortened: as §2
[10] = test system: KM12; assay: Growth inhibition of human KM12 cells assessed as growth percentage at 10 uM incubated for 48 hrs by sulforhodamine B assay relative to control; conditions: KM12, 48 h, read-out: Activity; procedure, shortened: as §3
[11] = test system: SF-268; assay: Growth inhibition of human SF268 cells assessed as growth percentage at 10 uM incubated for 48 hrs by sulforhodamine B assay relative to control; conditions: SF-268, 48 h, read-out: Activity; procedure, shortened: as §1
[12] = test system: SF-295; assay: Growth inhibition of human SF295 cells assessed as growth percentage at 10 uM incubated for 48 hrs by sulforhodamine B assay relative to control; conditions: SF-295, 48 h, read-out: Activity; procedure, shortened: as §1
[13] = test system: SNB-19; assay: Growth inhibition of human SNB19 cells assessed as growth percentage at 10 uM incubated for 48 hrs by sulforhodamine B assay relative to control; conditions: SNB-19, 48 h, read-out: Activity; procedure, shortened: as §1
[14] = test system: Malme-3M; assay: Growth inhibition of human MALME-3M cells assessed as growth percentage at 10 uM incubated for 48 hrs by sulforhodamine B assay relative to control; conditions: read-out: Activity; procedure, shortened: as §3
[15] = test system: SK-MEL-2; assay: Growth inhibition of human SK-MEL-2 cells assessed as growth percentage at 10 uM incubated for 48 hrs by sulforhodamine B assay relative to control; conditions: SK-MEL-2, 48 h, read-out: Activity; procedure, shortened: as §1
[16] = test system: SK-MEL-28; assay: Growth inhibition of human SK-MEL-28 cells assessed as growth percentage at 10 uM incubated for 48 hrs by sulforhodamine B assay relative to control; conditions: SK-MEL-28, 48 h, read-out: Activity; procedure, shortened: as §1
[17] = test system: UACC-257; assay: Growth inhibition of human UACC257 cells assessed as growth percentage at 10 uM incubated for 48 hrs by sulforhodamine B assay relative to control; conditions: UACC-257, 48 h, read-out: Activity; procedure, shortened: as §1
[18] = test system: OVCAR-3; assay: Growth inhibition of human OVCAR3 cells assessed as growth percentage at 10 uM incubated for 48 hrs by sulforhodamine B assay relative to control; conditions: OVCAR-3, 48 h, read-out: Activity; procedure, shortened: as §3
[19] = test system: OVCAR-4; assay: Growth inhibition of human OVCAR4 cells assessed as growth percentage at 10 uM incubated for 48 hrs by sulforhodamine B assay relative to control; conditions: OVCAR-4, 48 h, read-out: Activity; procedure, shortened: as §3
[20] = test system: OVCAR-5; assay: Growth inhibition of human OVCAR5 cells assessed as growth percentage at 10 uM incubated for 48 hrs by sulforhodamine B assay relative to control; conditions: OVCAR-5, 48 h, read-out: Activity; procedure, shortened: as §1
[21] = test system: OVCAR-8; assay: Growth inhibition of human OVCAR8 cells assessed as growth percentage at 10 uM incubated for 48 hrs by sulforhodamine B assay relative to control; conditions: OVCAR-8, 48 h, read-out: Activity; procedure, shortened: as §1
[22] = test system: NCI/ADR-RES; assay: Growth inhibition of human NCI/ADR-RES cells assessed as growth percentage at 10 uM incubated for 48 hrs by sulforhodamine B assay relative to control; conditions: read-out: Activity; procedure, shortened: as §3
[23] = test system: 786-0; assay: Growth inhibition of human 786-0 cells assessed as growth percentage at 10 uM incubated for 48 hrs by sulforhodamine B assay relative to control; conditions: 786-0, 48 h, read-out: Activity; procedure, shortened: as §2
[24] = test system: A498; assay: Growth inhibition of human A498 cells assessed as growth percentage at 10 uM incubated for 48 hrs by sulforhodamine B assay relative to control; conditions: A498, 48 h, read-out: Activity; procedure, shortened: as §2
[25] = test system: ACHN; assay: Growth inhibition of human ACHN cells assessed as growth percentage at 10 uM incubated for 48 hrs by sulforhodamine B assay relative to control; conditions: read-out: Activity; procedure, shortened: as §2
[26] = test system: MDA-MB-231; assay: Growth inhibition of human MDA-MB-231 cells assessed as growth percentage at 10 uM incubated for 48 hrs by sulforhodamine B assay relative to control; conditions: MDA-MB-231, 48 h, read-out: Activity; procedure, shortened: as §3
[27] = test system: T47D; assay: Growth inhibition of human T47D cells assessed as growth percentage at 10 uM incubated for 48 hrs by sulforhodamine B assay relative to control; conditions: read-out: Activity; procedure, shortened: as §1

| SMILES | growth at 10 µM [1] | growth at 10 µM [2] | growth at 10 µM [3] | growth at 10 µM [4] | growth at 10 µM [5] | growth at 10 µM [6] | growth at 10 µM [7] | growth at 10 µM [8] | growth at 10 µM [9] | growth at 10 µM [10] | growth at 10 µM [11] | growth at 10 µM [12] | growth at 10 µM [13] | growth at 10 µM [14] | growth at 10 µM [15] | growth at 10 µM [16] | growth at 10 µM [17] | growth at 10 µM [18] | growth at 10 µM [19] | growth at 10 µM [20] | further results |
| --- | --- | --- | --- | --- | --- | --- | --- | --- | --- | --- | --- | --- | --- | --- | --- | --- | --- | --- | --- | --- | --- |
| COCCOC(=O)C1=C(C)NC(=O)NC1c1ccc2c(c1)OCO2 (racemic) | 105% | 99.1% | 108% | 112% | 92% | 107% | 105% | 91.8% | 101% | 102% | 98% | 98.5% | 95.6% | 99.8% | 104% | 112% | 103% | 110% | 94.4% | 101% | growth at 10 µM [21]: 99.3%; growth at 10 µM [22]: 104%; growth at 10 µM [23]: 102%; growth at 10 µM [24]: 87%; growth at 10 µM [25]: 107%; growth at 10 µM [26]: 98.8%; growth at 10 µM [27]: 98.4% |
| CC1=C(C(=O)OCc2ccccc2)C(c2ccc3c(c2)OCO3)NC(=S)N1 (racemic) | 77.2% | 97.5% | 106% | 99% | 94.5% | 95.1% | 96.7% | 89.5% | 120% | 91.9% | 97.3% | 102% | 103% | 115% | 96.7% | 106% | 96.7% | 98.4% | 84.5% | 100% | growth at 10 µM [21]: 97.5%; growth at 10 µM [22]: 105%; growth at 10 µM [23]: 105%; growth at 10 µM [24]: 72.8%; growth at 10 µM [25]: 98.9%; growth at 10 µM [26]: 105%; growth at 10 µM [27]: 74% |
